# Assay outcomes: PubChem BioAssay, Broad Institute
# In the library only some 1.7% were active in any assay of this set; here they are far more common.
# SKKanGAS inh – inhibitors of SKKanGAS S. pyogenes growth in kanamycin (SK-promoter or general growth effect); BacTiter-Glo, 6 h; inhibition, % at 7.5 µM; 300,000 tested, 1.3% active; AID 1662;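 active = mean replicate score, as percent of positive control median, at least 50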;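 also: strain carries kanamycin resistance gene driven by streptokinase promoter and grows in 40 µg/ml kanamycin; loss of luminescence reflects streptokinase promoter inhibition or plain growth inhibition; 0% = median of DMSO wells and 100% = positive control at its reference dose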
# PglD inh – inhibitors of Campylobacter jejuni PglD acetyltransferase. purified PglD enzyme, DTNB colorimetric CoA detection. inhibition, % at 12.5 µM. 360,000 tested, 0.098% active. AID 602405; in the data active = inhibition above about 16%, passing the limit was not always enough
# CSC inhib – cancer stem cell inhibition; cancer stem cell-like cells viability, luminescence; inhibition, % at 7.5 µM; 300,000 tested, 1.1% active; in the data active = inhibition above about 75%; tested in HMLE shEcad cells
# PfHsp90 set2 – reduces growth (ATP signal) of yeast expressing P. falciparum Hsp90; S. cerevisiae expressing PfHsp90, BacTiter-Glo ATP, 48 h; yeast lacking PDR1 and PDR3 efflux regulators; inhibition, % at 9.4 µM; 310,000 tested, 0.32% active; AID 504621;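 active = every replicate shows inhibition above about 80%, whatever the replicate mean, limit read from the data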;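 also: 0% = DMSO neutral controls and 100% = 20 µM radicicol positive controls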
# Rtt109 Vps75 – blocks Candida albicans Rtt109/Vps75 acetyltransferase activity; 330,000 tested, 0.16% active; purified Rtt109/Vps75, ThioGlo CoA-SH fluorescence, 4 h; inhibition, % at 34.9 µM; AID 540336; Q5AAJ8;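 active = inhibition of at least 50% in every replicate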
# Target sequence (Q5AAJ8 whole entry, looked up): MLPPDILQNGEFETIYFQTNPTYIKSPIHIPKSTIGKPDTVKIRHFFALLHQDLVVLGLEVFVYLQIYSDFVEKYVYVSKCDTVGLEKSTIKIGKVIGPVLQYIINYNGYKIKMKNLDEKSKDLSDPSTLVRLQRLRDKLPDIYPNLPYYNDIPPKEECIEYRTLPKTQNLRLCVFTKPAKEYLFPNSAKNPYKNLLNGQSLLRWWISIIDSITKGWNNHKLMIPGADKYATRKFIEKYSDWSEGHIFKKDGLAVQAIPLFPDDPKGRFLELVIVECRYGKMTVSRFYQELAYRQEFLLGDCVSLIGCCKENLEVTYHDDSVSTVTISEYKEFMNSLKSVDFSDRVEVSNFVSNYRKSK
# FN deposition inh – fibronectin deposition inhibition | AH1F fibroblasts, Alexa488-fibronectin deposition fluorescence, overnight | inhibition, % at 12.6 µM | 350,000 tested, 0.086% active;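 active = mean inhibition across replicates of 30% or more, regardless of how many single replicates reach that level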;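 also: positive control wells lacked labelled fibronectin entirely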
#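 Assay system: AH1F fibroblasts assembling fluorescent fibronectin matrix; Amount: 10000 AH1F cells per well; Buffer or medium: DMEM, 2% serum; Probe or stimulus: Alexa488-fibronectin, 24 nM final in well; Doses: single compound dose, delivered by pin transfer; Incubation: 1 h adhesion, overnight exposure; Measured by: fluorescence 485/525 nm; Read-out: fibronectin deposition inhibition.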
# The depositor's hits bear a star; ? = inconclusive; · = no result shown.
SMILES,SKKanGAS inh,PglD inh,CSC inhib,PfHsp90 set2,Rtt109 Vps75,FN deposition inh
Cc1c(Cc2ccccc2)sc(/N=C/c2ccc3ccccc3c2)c1C(N)=O,·,·,48.8,-26.5,4.7,·
COc1ccc(NC(=O)c2cc3n(n2)C(C(F)(F)F)CC(c2ccc4c(c2)OCO4)N3)cc1OC (centres undefined),·,-2.0,-4.7,-2.3,12.3,·
CC(=O)N(C)C[C@H]1Oc2cc(C#Cc3cccc(F)c3)ccc2S(=O)(=O)N([C@@H](C)CO)C[C@@H]1C,·,4.2,·,·,·,8.4
CN(C)CC(=O)Nc1ccc2c(c1)[C@H]1C[C@@H](CC(=O)NCCN3CCCCC3)O[C@H](CO)[C@H]1O2,·,-1.9,·,·,·,·
COc1ccc(/C=C2\CCCCC2=O)cc1,-1.2,4.6,-9.0,5.5,1.9,3.8
Cc1c(C)n(CCN(C)C)c2ncnc(NCc3ccccc3)c12,-1.8,2.6,-1.5,12.8,0.8,-0.7
O=C1NC2(CCCCC2)Cc2ccccc21,-12.0,1.6,9.5,9.4,·,2.8
CCN(CC)c1ccc(CNc2nc3ccccc3n2CCN2CCCCC2)cc1,-7.3,·,78.3*,-5.5,3.0,-0.4
COc1cc(/C=N/Nc2ncnc3sc4c(c23)CCC4)ccc1O,70.4*,0.2,·,1.4,10.1,4.8
Cc1ccccc1/C=N/n1c(-c2cc(-c3ccccc3)n[nH]2)n[nH]c1=S,6.7,·,9.2,23.0,1.0,1.3
C=C(C)C1Cc2c(C)nn(-c3nc(C)cc(C)n3)c2C1 (centres undefined),55.5*,-0.4,-20.3,-98.2,1.8,·
FC(F)(F)c1cccc(NC(=S)N(CCCN2CCCC2)Cc2cccn2Cc2ccc(Cl)cc2)c1,-5.4,7.5,130.0*,13.9,7.8,-8.3
C/C=C/c1cnc2c(c1)C(=O)N([C@H](C)CO)C[C@@H](C)[C@@H](CN(C)Cc1ccc3c(c1)OCO3)O2,·,·,·,·,·,-7.7
COc1ccccc1S(=O)(=O)N[C@@H]1C=C[C@@H](CC(=O)NCc2cc(F)cc(F)c2)O[C@@H]1CO,·,2.8,·,·,·,·
Cc1noc(C)c1S(=O)(=O)N(C)C[C@@H]1Oc2c(NS(=O)(=O)c3ccccc3)cccc2C(=O)N([C@H](C)CO)C[C@@H]1C,·,-0.2,·,·,·,·
COC(=O)C1=C(C)N(Cc2ccccc2)C(=NCc2ccc(OC)cc2)N[C@H]1c1cccc(F)c1,14.8,4.0,13.8,-24.8,18.7,9.4
O=C(Cc1c(F)c(F)c(F)c(F)c1F)Nc1nc(-c2ccccc2)cs1,18.8,0.3,83.5*,-1.0,1.0,-2.5
Oc1c(N=Nc2ccccn2)ccc2ccccc12,69.1*,·,99.2*,·,-14.9,21.1
Oc1cccc2ccc(/C=C/c3ccccc3Cl)nc12,98.9*,-3.1,61.5,99.9*,0.7,-1.9
CN1c2ccc(-c3ccccc3F)cc2[C@H]2[C@H](CCN2C(=O)NC2CCCCC2)[C@@H]1CO,·,·,·,·,·,-5.5
Cc1cc(=O)c(C(=O)O)cn1Nc1ccc(F)cc1,27.2,2.8,11.0,9.8,1.2,7.7
CCC(C)Sc1ccc(-c2nc3cnccn3c2NC2CCCCC2)cc1 (centres undefined),93.1*,0.3,125.5*,12.4,-21.3,7.8
COC(=O)c1cc(NC(=S)NCc2ccc(Cl)cc2)cc(C(=O)OC)c1,32.0,·,71.3,-9.8,3.2,·
O=C(O)C(c1ccccc1)N1C(=O)/C(=C\c2ccc(-c3ccc(Br)cc3)o2)SC1=S (centres undefined),108.6*,-6.4,·,3.6,9.8,-9.7
CCCc1nc2ccccc2c(C(=O)OCC(=O)N2CCc3ccccc32)c1CC,22.7,-9.1,82.7*,8.8,2.1,3.1
SMILES,SKKanGAS inh,PglD inh,CSC inhib,PfHsp90 set2,Rtt109 Vps75,FN deposition inh
O=C(Oc1ccc(NC2=C(Cl)C(=O)c3ccccc3C2=O)cc1)c1ccc([N+](=O)[O-])cc1,54.2*,·,·,10.0,-10.5,·
CC(/C=N/NC(=O)c1n[nH]c2c1CCC2)=C\c1ccccc1,3.8,-1.1,47.7,-5.3,7.4,·
COc1ccc(CCNc2cc(C)nc3c(-c4ccccc4)cnn23)cc1OC,30.1,·,·,-28.4,2.9,16.4
COc1ccc(C(=O)Cn2nnc(-c3ccccc3NC(=O)c3ccco3)n2)cc1,54.5*,0.4,34.9,-5.5,3.1,·
CCOC(=O)C1=C(c2ccccc2)NC(=O)NC1c1ccc(O)c(OCC)c1 (centres undefined),-2.9,4.3,-18.6,-5.4,-7.7,-2.7
Cc1cc(C)cc(CC(Cc2nc3ccccc3[nH]2)c2nc3ccccc3[nH]2)c1 (centres undefined),56.6*,·,181.9*,7.5,15.9,·
CCOc1cc(N2CCOCC2)c(OCC)cc1NC(=O)CN1CCC(Cc2ccccc2)CC1,-0.7,·,84.3*,7.0,27.5,1.9
O=C(O)C[C@H]1CC[C@H](NC(=O)c2ccncc2)[C@H](CO)O1,·,-5.4,·,·,·,-4.2
C[C@H](CO)N1C[C@H](C)[C@@H](CN(C)S(=O)(=O)c2cccs2)Oc2ccc(NC(=O)C3CCCCC3)cc2CC1=O,·,-1.7,·,·,·,·
CCOC(=O)c1sc(NC(=O)CCN2CCN(C)CC2)c(C(=O)OCC)c1C,-1.5,-1.3,18.7,14.3,-1.0,3.9
CCCc1nc2ccccc2c(C(=O)OCC(=O)Nc2ccc(S(=O)(=O)N3CCOCC3)cc2)c1CC,?,-0.3,90.7*,9.3,19.9,2.9
O=[N+]([O-])c1ccc(/C=N/n2cnc3ccccc32)s1,14.1,1.7,99.7*,104.5*,-19.4,-3.8
CC(C)N1CCN(Cc2ccc(OCc3ccccc3)cc2)CC1CCO (centres undefined),-17.8,·,77.0*,9.8,23.3,-0.7
Cc1ccc2nc(-c3ccc(NS(=O)(=O)c4ccc(F)cc4)cc3)sc2c1,76.1*,-2.3,·,108.9*,2.4,-10.2
CCCCCOc1ccc(/C=C/c2c([N+](=O)[O-])c(=O)n(C)c(=O)n2C)cc1,59.6*,16.6,31.9,2.5,-0.8,-7.4
COc1ccc(Sc2ccc(-c3nc4cnccn4c3NC3CCCCC3)cc2OC)cc1,·,2.9,104.2*,-7.3,-19.7,2.4
COc1ccc(OC)c(CCNC(=O)C(=O)Nc2ccc3nc4n(c(=O)c3c2)CCCCC4)c1,57.3*,-1.1,·,-19.8,0.1,6.4
O=c1cc(O)c2c(=O)n(C3CCCCC3)c3ccccc3c2o1,27.2,9.9,-3.0,·,1.7,-8.4
